Measured values as given in ChEMBL document CHEMBL1126900, “Transformation of heterocyclic reversible monoamine oxidase-B inactivators into irreversible inactivators by N-methylation” (J Med Chem, 1993).

Target: T1, Amine oxidase [flavin-containing] B (Bos taurus, UniProt P56560)
T1 sequence (P56560 whole entry): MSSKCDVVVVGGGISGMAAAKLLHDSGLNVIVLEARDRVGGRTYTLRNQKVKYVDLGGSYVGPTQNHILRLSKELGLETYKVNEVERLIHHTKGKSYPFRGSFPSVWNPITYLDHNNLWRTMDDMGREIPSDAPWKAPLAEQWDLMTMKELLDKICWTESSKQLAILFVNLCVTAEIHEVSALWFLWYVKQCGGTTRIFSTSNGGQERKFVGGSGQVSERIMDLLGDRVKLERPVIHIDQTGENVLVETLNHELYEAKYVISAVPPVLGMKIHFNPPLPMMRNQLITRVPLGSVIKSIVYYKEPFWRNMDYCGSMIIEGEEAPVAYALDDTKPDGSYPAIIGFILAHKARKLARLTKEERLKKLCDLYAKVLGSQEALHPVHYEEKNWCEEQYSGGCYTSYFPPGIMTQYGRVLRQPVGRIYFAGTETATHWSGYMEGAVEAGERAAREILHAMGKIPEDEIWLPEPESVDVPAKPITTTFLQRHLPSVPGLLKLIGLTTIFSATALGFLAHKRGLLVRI
Assay: Kinetic constant for inactivation of MAO B from replot of half-lives of inactivation
Conditions: for kinact: cattle
In short: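 Bovine liver MAO-B (specific activity 4–6 units/mg) preincubated at 25 °C with inactivator hydrochloride at various concentrations, or none (control), in 100 mM potassium phosphate pH 7.40 with 2.0 mM glutathione. Aliquots taken periodically and assayed with 0.50 mM cinnamylamine in 100 mM Tris pH 9.0, 25 °C. Activity corrected against control. KI and kinact obtained by Kitz–Wilson replot of inactivation half-lives.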

Row | Compound | Ki | kinact
1 | COc1ccc(N2CC(CN)CC2=O)cc1 (stereo unspecified) | 6.7 mM | 1.12e-05 s⁻¹
2 | COc1ccc(N2CC(CN(C)C)CC2=O)cc1 (stereo unspecified) | 300 mM | 5.83e-05 s⁻¹
3 | CN(C)CC1CN(c2ccc(OCc3cccc(Cl)c3)cc2)C(=O)O1 (stereo unspecified) | 0.5 mM | 0.00137 s⁻¹
4 | NCC1CN(c2ccc(OCc3cccc(Cl)c3)cc2)C(=O)O1 (stereo unspecified) | 0.067 mM | 0.00233 s⁻¹
5 | CNCC1CN(c2ccc(OC)cc2)C(=O)O1 (stereo unspecified) | 4.7 mM | 3.17e-05 s⁻¹
6 | CNCC1CC(=O)N(c2ccc(OC)cc2)C1 (stereo unspecified) | 50 mM | 5.83e-05 s⁻¹
7 | COc1ccc(N2CC(CN(C)C)OC2=O)cc1 (stereo unspecified) | 13.3 mM | 5e-05 s⁻¹

The next lines start with the values.

Row | Ki | kinact | Compound
8 | 6.7 mM | 7.33e-05 s⁻¹ | COc1ccc(C2CC(CN)OC2=O)cc1 (stereo unspecified)
9 | – | 1.33e-05 s⁻¹ | COc1ccc(N2CC(CN)OC2=O)cc1 (stereo unspecified)
10 | 200 mM | 0.000283 s⁻¹ | COc1ccc([C@H]2C[C@@H](CN(C)C)OC2=O)cc1
11 | 0.2 mM | 0.000417 s⁻¹ | CNCC1CN(c2ccc(OCc3cccc(Cl)c3)cc2)C(=O)O1 (stereo unspecified)
